Data as given in ChEMBL document CHEMBL3994633, “Exploration of phenylpropanoic acids as agonists of the free fatty acid receptor 4 (FFA4): Identification of an orally efficacious FFA4 agonist” (Bioorg Med Chem Lett, 2017).
Values belong to the compound of their own block, whether it stands above or below them.

Assays:
[1] = molecular target: T1, Free fatty acid receptor 4 (Homo sapiens, UniProt Q5NUL3); experiment: Agonist activity at human FFA4 receptor expressed in human U2OS cells co-expressing Galpha16 assessed as calcium mobilization by Fluo-4 dye based FLIPR assay; format: functional, cell-based
T1 sequence (Q5NUL3 whole entry): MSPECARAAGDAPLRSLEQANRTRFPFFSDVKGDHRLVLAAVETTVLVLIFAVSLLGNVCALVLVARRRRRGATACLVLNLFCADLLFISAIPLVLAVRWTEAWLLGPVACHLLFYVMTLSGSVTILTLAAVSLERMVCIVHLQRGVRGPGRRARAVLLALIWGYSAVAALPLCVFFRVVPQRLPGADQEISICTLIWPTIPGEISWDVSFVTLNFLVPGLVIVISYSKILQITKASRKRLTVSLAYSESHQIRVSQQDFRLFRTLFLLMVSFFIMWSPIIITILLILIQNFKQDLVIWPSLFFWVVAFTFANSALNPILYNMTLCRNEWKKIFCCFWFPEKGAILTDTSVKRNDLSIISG
In short: (§1)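 U2OS cells transiently expressing human FFA1 or FFA4. Agonism measured from a ten-point dose-response curve with FLIPR readout, giving EC50 (nM) and efficacy (% max response). Values are means of three experiments.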

[2] = molecular target: T2, Free fatty acid receptor 1 (Homo sapiens, UniProt O14842); experiment: Agonist activity at human FFA1 receptor expressed in human U2OS cells co-expressing Galpha16 assessed as calcium mobilization by Fluo-4 dye based FLIPR assay; format: functional, cell-based; in short: as §1
T2 sequence (O14842 whole entry): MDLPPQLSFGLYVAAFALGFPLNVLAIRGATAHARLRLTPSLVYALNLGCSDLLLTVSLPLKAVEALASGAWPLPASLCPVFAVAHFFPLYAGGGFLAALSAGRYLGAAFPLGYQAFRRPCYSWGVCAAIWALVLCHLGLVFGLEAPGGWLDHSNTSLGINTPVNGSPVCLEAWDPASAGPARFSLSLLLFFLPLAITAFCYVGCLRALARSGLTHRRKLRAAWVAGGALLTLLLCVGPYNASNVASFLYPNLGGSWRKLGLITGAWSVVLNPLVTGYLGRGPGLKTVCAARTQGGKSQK

[3] = molecular target: T3, Free fatty acid receptor 4 (Homo sapiens) (UniProt Q5NUL3); experiment: Agonist activity at human FFA4 receptor expressed in human U2OS cells co-expressing Galpha16 assessed as calcium mobilization by Fluo-4 dye based FLIPR assay relative to GSK137647A; format: functional, cell-based; in short: as §1
T3 sequence (whole entry): T1 sequence (Q5NUL3 whole entry)

[4] = molecular target: T2, Free fatty acid receptor 1; experiment: Agonist activity at human FFA1 receptor expressed in human U2OS cells co-expressing Galpha16 assessed as calcium mobilization by Fluo-4 dye based FLIPR assay relative to GSK137647A; format: functional, cell-based; in short: as §1
[5] = species: Homo sapiens; experiment: Selectivity ratio of EC50 for human FFA4 receptor expressed in human U2OS cells co-expressing Galpha16 to EC50 for human FFA1 receptor expressed in human U2OS cells co-expressing Galpha16; format: cell-based
[6] = AUC in C57BL/6J mouse at 3 mg/kg, iv; format: ADME, organism-based; conditions: in vivo
In short: (§2)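 C57BL/6J mice (n = 2) dosed intravenously at 3 or 4.2 mg/kg. Clearance (mL/min/kg) and AUC (hr*ng/mL) derived from plasma concentrations.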

[7] = Tmax in C57BL/6J mouse at 10 mg/kg, po; format: ADME, organism-based; conditions: in vivo
[8] = Clearance in C57BL/6J mouse at 3 mg/kg, iv; format: ADME, organism-based; conditions: in vivo; in short: as §2
[9] = Cmax in C57BL/6J mouse at 10 mg/kg, po; format: ADME, organism-based; set-up: dose 10 mg/kg, route oral; conditions: in vivo
In short: (§3)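 C57BL/6J mice (n = 2), single oral dose of 10 mg/kg given as a suspension in 0.5% HMPC: 0.1% Tween. Plasma Cmax and AUC (hr*ng/mL) measured; %F calculated against the IV leg.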

[10] = Oral bioavailability in C57BL/6J mouse at 10 mg/kg; format: ADME, organism-based; conditions: in vivo; in short: as §3
[11] = AUC in C57BL/6J mouse at 10 mg/kg, po; format: ADME, organism-based; conditions: in vivo; in short: as §3
[12] = Protein binding in human plasma; format: ADME, cell-free; conditions: read-out: PPB
[13] = Volume of distribution at steady state in C57BL/6J mouse at 3 mg/kg, iv or 10 mg/kg, po; format: ADME, organism-based; conditions: in vivo, read-out: Vdss
[14] = species: Homo sapiens; experiment: Selectivity ratio of EC50 for human FFA1 receptor expressed in human U2OS cells co-expressing Galpha16 to EC50 for human FFA4 receptor expressed in human U2OS cells co-expressing Galpha16; format: cell-based

SMILES: Cc1cc(CCC(=O)O)ccc1OCc1cccc(Oc2ccccc2)c1
EC50 [1]: 556 nM | EC50 ([2]; read-out: EC50): 3840 nM | %max [3]: 95% | %max [4]: 90%

SMILES: CC(C)Cc1cc(CCC(=O)O)ccc1OCc1ccccc1SC(F)(F)F
EC50 [1]: 9660 nM | EC50 ([2]; read-out: EC50): > 30000 nM | %max [3]: 161%

SMILES: O=C(O)CCc1ccc(OCc2cccc(Oc3ccccc3)c2)cc1
EC50 [1]: 968 nM | Ratio EC50 [5]: 17 | %max [3]: 85% | %max [4]: 106%

SMILES: O=C(O)CCc1ccc(OCc2ccccc2SC(F)(F)F)cc1
EC50 [1]: 681 nM | EC50 ([2]; read-out: EC50): 1420 nM | %max [3]: 105% | %max [4]: 74 to 77% | Ratio EC50 [14]: 2

SMILES: O=C(O)COc1ccc(OCc2ccccc2SC(F)(F)F)cc1
EC50 [1]: 9980 nM | EC50 ([2]; read-out: EC50): > 30000 nM | %max [3]: 85%

SMILES: Cc1c(CCC(=O)O)ccc(OCc2ccccc2SC(F)(F)F)c1C
EC50 [1]: 304 nM | EC50 ([2]; read-out: EC50): > 30000 nM | %max [3]: 77%

SMILES: O=C(O)CCc1ccc(OCc2ccccc2SC(F)(F)F)c(CO)c1
EC50 [1]: 5910 nM | EC50 ([2]; read-out: EC50): > 30000 nM | %max [3]: 53%

SMILES: CC(CC(=O)O)c1ccc(OCc2ccccc2SC(F)(F)F)cc1 (centres undefined)
EC50 [1]: 11400 nM | EC50 ([2]; read-out: EC50): 13100 nM | %max [4]: 109%

SMILES: O=C(O)CCc1ccc(OCc2ccccc2SC(F)(F)F)c(Cl)c1
EC50 [1]: 108 nM | EC50 ([2]; read-out: EC50): > 10000 nM | EC50 ([2]; read-out: pEC50 (converted)): > 31600 nM | %max [3]: 80%

SMILES: COc1cc(CCC(=O)O)ccc1OCc1ccccc1SC(F)(F)F
EC50 [1]: 1990 nM | EC50 ([2]; read-out: EC50): > 30000 nM | %max [3]: 110%

SMILES: Cc1cc(CCC(=O)O)ccc1OCc1cc(C(F)(F)F)ccc1O
EC50 [1]: 10000 nM | %max [3]: 78%

SMILES: O=C(O)CCc1ccc(OCc2ccccc2SC(F)(F)F)c2ccccc12
EC50 [1]: 2290 nM | EC50 ([2]; read-out: EC50): > 30000 nM | %max [3]: 105%

SMILES: Cc1cc(CCC(=O)O)cc(C)c1OCc1ccccc1SC(F)(F)F
EC50 [1]: 660 nM | EC50 ([2]; read-out: EC50): 21800 nM | %max [3]: 102% | %max [4]: 115%

SMILES: O=C(O)CC(O)c1ccc(OCc2ccccc2SC(F)(F)F)cc1 (centres undefined)
EC50 [1]: > 30000 nM

SMILES: Cc1cc(COc2ccc(CCC(=O)O)cc2C)cc(Oc2ccccc2)c1
EC50 [1]: 40 nM | EC50 ([2]; read-out: EC50): 1630 nM | %max [3]: 97% | %max [4]: 85%

SMILES: Cc1cc(C)cc(COc2ccc(CCC(=O)O)cc2C)c1
EC50 [1]: 60 nM | AUC [6]: 1420 ng·h/mL | Tmax [7]: 15 to 30 min | EC50 ([2]; read-out: EC50): 3780 nM | clearance [8]: 35 mL/min/kg | Cmax [9]: 2630 ng/mL | %max [3]: 66% | %max [4]: 97% | bioavailability [10]: 55% | AUC [11]: 2600 ng·h/mL | fraction unbound [12]: < 0.01 | Vd [13]: < 2 L/kg

SMILES: Cc1cc(CCC(=O)O)ccc1OCc1cccc(C(F)(F)F)c1
EC50 [1]: 898 nM | EC50 ([2]; read-out: EC50): > 30000 nM | %max [3]: 117%

SMILES: Cc1cc(OCc2ccccc2SC(F)(F)F)ccc1CCC(=O)O
EC50 [1]: 722 nM | EC50 ([2]; read-out: EC50): 1540 nM | %max [3]: 90% | %max [4]: 108%

The next lines start with the values.

EC50 [1]: 750 nM | EC50 ([2]; read-out: EC50): > 30000 nM | %max [3]: 83%
SMILES: Cc1cc(CCC(=O)O)ccc1OCc1ccccc1

EC50 [1]: 188 nM | AUC [6]: 2860 ng·h/mL | Tmax [7]: 15 to 30 min | EC50 ([2]; read-out: EC50): 18100 nM | clearance [8]: 18 mL/min/kg | Cmax [9]: 3030 ng/mL | %max [3]: 115% | %max [4]: 243% | bioavailability [10]: 46% | AUC [11]: 4400 ng·h/mL | fraction unbound [12]: < 0.01 | Vd [13]: < 2 L/kg
SMILES: Cc1ccc(Cl)c(COc2ccc(CCC(=O)O)cc2C)c1

EC50 [1]: 236 nM | EC50 ([2]; read-out: EC50): > 30000 nM | %max [3]: 116%
SMILES: Cc1cc(CCC(=O)O)ccc1OCc1ccccc1Br

EC50 [1]: 201 nM | EC50 ([2]; read-out: EC50): 8510 nM | %max [3]: 108% | %max [4]: 81%
SMILES: Cc1cc(CCC(=O)O)ccc1OCc1ccccc1SC(F)(F)F

EC50 [1]: 531 nM | EC50 ([2]; read-out: EC50): 8600 nM | %max [3]: 103% | %max [4]: 95%
SMILES: Cc1cc(CCC(=O)O)ccc1OCc1ccccc1C(F)(F)F

EC50 [1]: 172 nM | EC50 ([2]; read-out: EC50): 19600 nM | %max [3]: 106% | %max [4]: 154%
SMILES: Cc1ccc(OC(C)C)c(COc2ccc(CCC(=O)O)cc2C)c1

EC50 [1]: 972 nM | EC50 ([2]; read-out: EC50): 11600 nM | %max [3]: 130% | %max [4]: 80%
SMILES: Cc1cc(CCC(=O)O)ccc1OCc1ccccc1Cl

EC50 [1]: 53 nM | EC50 ([2]; read-out: EC50): > 30000 nM | %max [3]: 118%
SMILES: Cc1ccc(Br)c(COc2ccc(CCC(=O)O)cc2C)c1

EC50 [1]: 271 nM | EC50 ([2]; read-out: EC50): > 30000 nM | %max [3]: 118%
SMILES: Cc1cc(CCC(=O)O)ccc1OCc1ccccc1OC(C)C

EC50 [1]: 60 nM | AUC [6]: 1170 ng·h/mL | Tmax [7]: 15 to 30 min | EC50 ([2]; read-out: EC50): > 30000 nM | clearance [8]: 43 mL/min/kg | Cmax [9]: 687 ng/mL | %max [3]: 112% | bioavailability [10]: 20% | AUC [11]: 767 ng·h/mL | fraction unbound [12]: < 0.01 | Vd [13]: < 2 L/kg
SMILES: Cc1cc(COc2ccc(CCC(=O)O)cc2C)cc(OC(C)C)c1

EC50 [1]: 275 nM | AUC [6]: 4100 ng·h/mL | Tmax [7]: 15 to 30 min | EC50 ([2]; read-out: EC50): > 30000 nM | clearance [8]: 12 mL/min/kg | Cmax [9]: 3080 ng/mL | %max [3]: 100% | bioavailability [10]: 39% | AUC [11]: 5350 ng·h/mL | fraction unbound [12]: < 0.01 | Vd [13]: < 2 L/kg
SMILES: Cc1cccc(COc2ccc(CCC(=O)O)cc2C)c1

EC50 [1]: 362 nM | EC50 ([2]; read-out: EC50): 10300 nM | %max [3]: 104% | %max [4]: 60%
SMILES: Cc1cc(CCC(=O)O)ccc1OCc1cccc(Cl)c1
